Where a name gives a salt, the structure may show the parent alone. Calls of active or inactive are those of the source. The rule behind the calls is not given here.
Assays:
[1] = target: T1, Delta-type opioid receptor (Rattus norvegicus, UniProt P33533); assay: Affinity against the Opioid receptor delta 1
Mus musculus [2] = assay: Compound was tested for analgesic activity in mouse using mouse writhing test following subcutaneous administration; type: functional
Mus musculus [3] = assay: Analgesic antagonistic activity in mice using morphine(56.07 umol/kg) induced Straub-tail test after sc administration; type: functional
Summary of the method: (§1)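 Mice got the test substance, N-allylnormorphine reference, or diluent sc, then immediately 56.07 µmol/kg morphine sulfate sc. The number of mice showing a Straub-tail reaction (tail raised above 45°) was recorded 15–25 min after treatment.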

Mus musculus [4] = assay: Compound was tested for analgesic activity in mouse using mouse writhing test after sc administration of compound; type: functional
[5] = target: T1, Delta-type opioid receptor; assay: Opioid receptor affinity against the Opioid receptor delta 1 by using the curve-fitting program LIGAND
Mu-type opioid receptor [6] = target: T2, Mu-type opioid receptor (Rattus norvegicus, UniProt P33535); assay: Mu2 opioid receptor affinity against the receptor site model site 2 (mu2) by using the curve-fitting program LIGAND
T2 sequence (P33535 whole entry): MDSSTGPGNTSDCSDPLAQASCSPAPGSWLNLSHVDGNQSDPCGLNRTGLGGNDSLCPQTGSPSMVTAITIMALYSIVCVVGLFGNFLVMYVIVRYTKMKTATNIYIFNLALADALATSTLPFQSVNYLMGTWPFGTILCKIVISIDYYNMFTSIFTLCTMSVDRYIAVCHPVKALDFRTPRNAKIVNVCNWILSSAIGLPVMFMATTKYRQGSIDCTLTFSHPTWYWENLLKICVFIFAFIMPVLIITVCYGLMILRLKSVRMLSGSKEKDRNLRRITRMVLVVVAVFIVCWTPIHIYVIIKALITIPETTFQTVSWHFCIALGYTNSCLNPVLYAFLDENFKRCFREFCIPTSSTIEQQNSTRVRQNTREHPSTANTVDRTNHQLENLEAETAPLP

Mu-type opioid receptor [7] = target: T2, Mu-type opioid receptor; assay: (§2) Opioid receptor mu 1 affinity against the receptor site model site 1 (mu1) by using the curve-fitting program LIGAND
Summary of the method: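 Rat whole-brain homogenate, preincubated 37 °C 1 h, resuspended in Tris pH 7.7 (with 100 mM NaCl when appropriate) at 6.7 mg tissue/mL. […] Triplicate tubes, 25 °C 45 min, then filtration. Self- and cross-competition data were fitted together by multisite LIGAND analysis for site affinities. Values are averages of at least two experiments.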

Opioid receptor = Opioid receptor (Rattus norvegicus, UniProt P33533+P34975+P33535); assay: Opioid receptor affinity against the receptor site model site 5 by using the curve-fitting program LIGAND; type: protein assay
Mus musculus [8] = assay: Compound was tested for analgesic potency using writhing test in mouse after sc administration of compound; type: functional
Mus musculus [9] = assay: Compound was tested for narcotic antagonist potency using tail flick test in mouse after sc administration of compound; type: functional
[10] = target: Kappa-type opioid receptor (Rattus norvegicus, UniProt P34975); assay: Opioid receptor affinity against Opioid receptor kappa 1 by using the curve-fitting program LIGAND
Sequence of Kappa-type opioid receptor (P34975 whole entry): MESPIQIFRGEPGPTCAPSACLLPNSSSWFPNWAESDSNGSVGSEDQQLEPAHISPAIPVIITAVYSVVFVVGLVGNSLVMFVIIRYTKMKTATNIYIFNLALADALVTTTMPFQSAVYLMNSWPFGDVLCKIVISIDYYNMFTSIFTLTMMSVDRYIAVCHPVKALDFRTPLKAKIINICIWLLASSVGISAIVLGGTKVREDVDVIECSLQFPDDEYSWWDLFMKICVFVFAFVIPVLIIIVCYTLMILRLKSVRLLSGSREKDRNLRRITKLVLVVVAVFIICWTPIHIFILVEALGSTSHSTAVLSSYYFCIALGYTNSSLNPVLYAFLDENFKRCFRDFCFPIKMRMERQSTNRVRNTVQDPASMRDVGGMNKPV

Mu-type opioid receptor [11] = target: T2, Mu-type opioid receptor; assay: as §2; remark: listed apart in the source
Mus musculus [12] = assay: Compound was tested for narcotic antagonist potency using tail flick test in mouse after sc administration of compound; no significant antagonist activity up to dose of 240-300 umol/kg.; type: functional, organism-based
Mus musculus [13] = assay: Compound was tested for narcotic antagonist potency using tail flick test in mouse after sc administration of compound; No significant antagonist activity up to dose of 240-300 umol/kg.; type: functional, organism-based
Mus musculus [14] = assay: Analgesic antagonistic activity in mice using morphine(56.07 umol/kg) induced Straub-tail test after sc administration; No antagonist activity up to 846 umol/ kg; type: functional, organism-based; summary of the method: as §1
Mus musculus [15] = assay: Compound was tested for narcotic antagonist potency using tail flick test in mouse following subcutaneous administration; type: functional; conditions: sc
[16] = Mus musculus, sc, read-out: ED50

T1 sequence (P33533 whole entry): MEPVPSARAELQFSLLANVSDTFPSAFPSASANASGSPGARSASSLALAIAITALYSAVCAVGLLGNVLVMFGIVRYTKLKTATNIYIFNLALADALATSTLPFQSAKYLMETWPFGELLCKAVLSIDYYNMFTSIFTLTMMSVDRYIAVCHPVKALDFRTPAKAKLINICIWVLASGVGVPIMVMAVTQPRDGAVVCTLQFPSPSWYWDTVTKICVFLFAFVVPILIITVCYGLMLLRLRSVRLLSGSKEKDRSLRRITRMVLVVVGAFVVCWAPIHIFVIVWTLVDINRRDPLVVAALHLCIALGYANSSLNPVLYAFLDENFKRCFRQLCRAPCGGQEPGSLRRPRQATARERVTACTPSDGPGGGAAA

CCC1C2C(=O)c3ccc(O)cc3C1(C)CCN2CC1CC1 (stereo unspecified)
Kd [1]: 14 nM

CN1CC[C@]23c4c5ccc(O)c4O[C@H]2[C@@H](O)C=C[C@H]3[C@H]1C5
ED50 (Mus musculus [2]; [16]): 0.81 µmol/kg

CC1(c2cccc(O)c2)CCCN(CCc2ccccc2)C1 (racemic)
AD50 (Mus musculus [3]): 33.94 µM/kg
ED50 (Mus musculus [4]): 14.1 µmol/kg

C=CCN1CCCC(C)(c2cccc(O)c2)C1 (racemic)
AD50 (Mus musculus [3]): 38.83 µM/kg
ED50 (Mus musculus [4]): 418 µmol/kg

Br.CN1CCCC(C)(c2cccc(O)c2)C1 (racemic)
AD50 (Mus musculus [3]): 18.17 µM/kg
ED50 (Mus musculus [4]): 26.9 µmol/kg

CC1(c2cccc(O)c2)CCCN(CC2CC2)C1 (racemic)
AD50 (Mus musculus [3]): 7.5 µM/kg
ED50 (Mus musculus [4]): 83.5 µmol/kg

C=CCN1CCCC(C)(c2cccc(O)c2)C1 (single isomer, unassigned; (+))
Kd [5]: 4000 nM
Kd (Mu-type opioid receptor [6]): 370 nM
Kd (Mu-type opioid receptor [7]): 100 nM
Kd (Opioid receptor): 3700 nM
ED50 (Mus musculus [8]): 160.94 µM/kg
ED50 (Mus musculus [9]): 112 µmol/kg
Kd [10]: 137 nM

CC1(c2cccc(O)c2)CCCN(CC2CC2)C1 (single isomer, unassigned; (+))
ED50 (Mus musculus [9]): 139 µmol/kg

CC1(c2cccc(O)c2)CCCN(CCc2ccccc2)C1 (single isomer, unassigned; (-)) [listing 1 of 2 here]
Kd [5]: 2170 nM
Kd (Mu-type opioid receptor [6]): 130 nM
Kd (Opioid receptor): 1390 nM
ED50 (Mus musculus [8]): 18.38 µM/kg
Kd (Mu-type opioid receptor [11]): 13 nM
Kd [10]: 625 nM

C=CCN1CCCC(C)(c2cccc(O)c2)C1 (single isomer, unassigned; (-)) [listing 1 of 2 here]
Kd [5]: 4000 nM
Kd (Mu-type opioid receptor [6]): 110 nM
Kd (Opioid receptor): 1720 nM
ED50 (Mus musculus [8]): 14.34 µM/kg
Kd (Mu-type opioid receptor [11]): 24 nM
Kd [10]: 370 nM

CC1(c2cccc(O)c2)CCCN(CC2CC2)C1 (single isomer, unassigned; (-)) [listing 1 of 2 here]
ED50 (Mus musculus [8]; [16]): 12.2 µmol/kg

C=CCN1CCCC(C)(c2cccc(O)c2)C1 (single isomer, unassigned; (-)) [listing 2 of 2 here]
ED50 (Mus musculus [12]): inactive

CC1(c2cccc(O)c2)CCCN(CC2CC2)C1 (single isomer, unassigned; (-)) [listing 2 of 2 here]
ED50 (Mus musculus [12]): inactive

CC1(c2cccc(O)c2)CCCN(CCc2ccccc2)C1 (single isomer, unassigned; (-)) [listing 2 of 2 here]
ED50 (Mus musculus [12]): inactive

CN1CCCC(C)(c2cccc(O)c2)C1 (stereo in doubt; (+)-7a)
Kd [5]: 15900 nM
Kd (Mu-type opioid receptor [6]): 1000 nM
Kd (Opioid receptor): 19200 nM
ED50 (Mus musculus [8]): 41.36 µM/kg
ED50 (Mus musculus [9]): 101 µmol/kg
Kd (Mu-type opioid receptor [11]): 132 nM
Kd [10]: 714 nM

CC1(c2cccc(O)c2)CCCN(CCc2ccccc2)C1 (stereo in doubt; (+)-7d)
Kd [5]: 588 nM
Kd (Mu-type opioid receptor [6]): 6.2 nM
Kd (Opioid receptor): 26300 nM
ED50 (Mus musculus [8]; [16]): 11.5 µmol/kg
ED50 (Mus musculus [9]): 13.1 µmol/kg
Kd (Mu-type opioid receptor [11]): 5 nM
Kd [10]: 179 nM

CN1CCCC(C)(c2cccc(O)c2)C1 (stereo in doubt; (-)-7a) [listing 1 of 2 here]
Kd [5]: 30000 nM
Kd (Mu-type opioid receptor [6]): 1170 nM
Kd (Mu-type opioid receptor [7]): 114 nM
Kd (Opioid receptor): 8330 nM
ED50 (Mus musculus [8]; [16]): 25.7 µmol/kg
Kd [10]: 625 nM

CN1CCCC(C)(c2cccc(O)c2)C1 (stereo in doubt; (-)-7a) [listing 2 of 2 here]
ED50 (Mus musculus [13]): inactive

CCOC(=O)C1(c2ccccc2)CCN(C)CC1 [MEPERIDINE HYDROCHLORIDE]
ED50 (Mus musculus [4]): 20.2 µmol/kg
AD50 (Mus musculus [14]): inactive

C=CCN1CC[C@]23c4c5ccc(O)c4O[C@H]2[C@@H](O)C=C[C@H]3[C@H]1C5.Cl [NALORPHINE HYDROCHLORIDE]
AD50 (Mus musculus [3]): 0.71 µM/kg
ED50 (Mus musculus [2]; [16]): 1.4 µmol/kg

C=CCN1CC[C@]23c4c5ccc(O)c4O[C@H]2[C@@H](O)C=C[C@H]3[C@H]1C5 [NALORPHINE]
ED50 (Mus musculus [15]): 2.04 µmol/kg
ED50 (Mus musculus [2]): 1.4 µM/kg

Reference: ChEMBL document CHEMBL1123470, “N-substituent modulation of opiate agonist/antagonist activity in resolved 3-methyl-3-(m-hydroxyphenyl)piperidines” (J Med Chem, 1986)
